In the library only some 4% were active in any assay of this set; here they are far more common.
TAAR1 agonist = human TAAR1 agonism | Q96RJ0 | CHO RD-HGA16 TAAR1, Fluo-8 calcium fluorescence; vehicle wells 0%, saturating PEA agonist 100% | activation, % at 3 µM | hit rate 0.99% among 360,000 | AID 624467;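 active = activation above the mean activation of all test compounds in the run plus 3 SD, cut at about 38% in these data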
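Test system: RD-HGA16 (CHO) cells co-expressing Gα16 and hTAAR1 / Benchmarks: DMSO vehicle as 0%, PEA at EC100 as 100% / Repeats: no replicates (n 1) / Measure: % activation from peak over basal fluorescence ratio, DMSO-to-PEA scaled / Timing: 17-24 h plating, Fluo-8 75 min 37 °C, 30 min RT / Technique: kinetic Fluo-8 calcium fluorescence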
GPR7 antagonist = antagonists of human GPR7 (neuropeptides B/W receptor 1) | GPR7-expressing cells, fluorescence antagonist assay | inhibition, % at 4.4 µM | hit rate 1.1% among 290,000 | AID 1861; in the data active = inhibition above about 16%, passing the limit was not always enough;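 also: cells stimulated with the agonist NPW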
MPTP inh = permeability transition pore inhibition; AID 602449; hit rate 1.4% among 360,000; inhibition, % at 10 µM; isolated mouse mitochondria, Ca2+ swelling absorbance, 30 min;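 active = inhibition of 50% or more, scaled per plate between neutral and stimulator controls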
TAAR1 antag = human TAAR1 antagonism | CHO RD-HGA16 TAAR1, Fluo-8 calcium fluorescence, antagonist | inhibition, % at 3 µM | hit rate 1.5% among 360,000 | AID 624466;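 active = inhibition above a per-plate cutoff, the mean inhibition of test compounds on that plate plus 3 SD, cut at about 49% in these data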
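Test system – hTAAR1-expressing CHO RD-HGA16 cells, Gα16-coupled · Also added – β-PEA at EC80 concentration, post-compound challenge · Compound – 3 µM, single point · Incubation – dye loading 75 min at 37 °C, then 30 min room temperature · Measured by – Fluo-8 intracellular calcium dye fluorescence, real-time kinetic reads · Benchmarks – vehicle and agonist controls · Replicates – singlicate, one well per test compound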
DAGLB inhibitor = blocks human DAGLB lipase activity | Q8NCG7 | HEK293T DAGLB membrane lysate, EnzChek fluorogenic substrate | inhibition, % at 5.17 µM | hit rate 0.059% among 340,000; in the data active = inhibition above about 34%
Target sequence (Q8NCG7 whole entry, looked up): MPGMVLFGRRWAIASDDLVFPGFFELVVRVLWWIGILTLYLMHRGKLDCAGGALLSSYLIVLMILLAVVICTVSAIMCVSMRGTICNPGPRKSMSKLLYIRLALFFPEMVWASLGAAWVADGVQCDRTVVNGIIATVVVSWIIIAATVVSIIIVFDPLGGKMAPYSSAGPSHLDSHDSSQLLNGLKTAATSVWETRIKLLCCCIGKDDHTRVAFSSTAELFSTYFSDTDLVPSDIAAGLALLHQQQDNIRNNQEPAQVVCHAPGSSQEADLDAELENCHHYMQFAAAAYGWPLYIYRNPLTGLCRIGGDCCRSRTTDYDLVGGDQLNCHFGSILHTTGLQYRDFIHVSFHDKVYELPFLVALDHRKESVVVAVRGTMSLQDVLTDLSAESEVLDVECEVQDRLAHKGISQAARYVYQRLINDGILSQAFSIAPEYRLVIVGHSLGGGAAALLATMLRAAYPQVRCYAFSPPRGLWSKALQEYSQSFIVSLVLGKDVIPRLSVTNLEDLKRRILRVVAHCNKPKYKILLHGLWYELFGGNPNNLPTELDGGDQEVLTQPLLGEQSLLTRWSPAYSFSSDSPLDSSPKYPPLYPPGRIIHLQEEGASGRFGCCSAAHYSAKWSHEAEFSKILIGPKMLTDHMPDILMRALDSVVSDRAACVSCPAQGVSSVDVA
Large screens that a line does not name were inactive.

Cn1cc(C(c2ccccc2OCC(=O)O)c2cn(C)c3ccccc23)c2ccccc21	none
CCC1Nc2ncnc(N3CCc4ccccc4C3)c2N(Cc2ccc(Cl)cc2)C1=O (centres undefined)	TAAR1 agonist 39.6 (no result: GPR7 antagonist)
CC(NC(=O)CN(c1cccc(C(F)(F)F)c1)S(=O)(=O)c1ccc(Cl)c([N+](=O)[O-])c1)c1ccccc1 (centres undefined)	GPR7 antagonist 46
Cc1ccc(S(C)(=O)=O)cc1C(=O)OCC(=O)N(Cc1ccccc1)Cc1ccccc1	TAAR1 antag 54 (no result: GPR7 antagonist)
COc1ccc(-c2nn(-c3ccccc3)cc2C(=O)N2CCN(S(=O)(=O)c3ccccc3C#N)CC2)cc1	TAAR1 antag 50 (no result: GPR7 antagonist)
O=C(COc1cccnc1[N+](=O)[O-])N1CCc2ccccc2C1	none
COC(=O)C1=C(C)NC(=S)NC1c1cccc(OC)c1 (centres undefined)	none (no result: GPR7 antagonist, MPTP inh, DAGLB inhibitor)
CCN(CC)S(=O)(=O)c1ccc2c(c1)c(=O)c(C(=O)NCCN(C)CCc1ccccc1)cn2C	none
O=c1[nH]c2ccc(NC(=S)NCCc3ccccc3)cc2[nH]1	TAAR1 agonist 41
CC1Cc2ccccc2N1S(=O)(=O)c1cccc(C(=O)N2CCCCC2)c1 (centres undefined)	none (no result: GPR7 antagonist)
C=CCC[C@H](Cc1ccc(F)cc1)C(=O)OC[C@@H](Cc1c[nH]c2ccccc12)NC(=O)[C@H](CC=C)CC(=O)NCCO	TAAR1 antag 50.9 (no result: GPR7 antagonist)
C[C@H](CO)N1C[C@H](C)[C@@H](CN(C)C(=O)c2ccc(N3CCN(C)CC3)cc2)OCc2cn(nn2)CCCC1=O	none (no result: GPR7 antagonist, MPTP inh, DAGLB inhibitor)
CC(=O)c1cccc(NC(=O)COC(=O)c2cccc(N3C(=O)c4ccccc4C3=O)c2)c1	TAAR1 antag 49
O=C1NC[C@H](CCCCN2C[C@H](Cc3ccc(O)cc3)N(CCC3CCCCC3)C(=O)C2=O)N(CCC2CCCCC2)C1=O	none (no result: GPR7 antagonist, DAGLB inhibitor)
Cc1[nH]c2ccccc2c1C(=O)C(=O)NCc1nnnn1-c1ccc(F)cc1	none (no result: GPR7 antagonist)
COc1ccc2sc3ccccc3c(=O)c2c1	none
CC1=C2CCCC[C@@]23C2C(=O)N(C)C(=O)[C@@H]2ON3OC1 (some centres undefined)	none (no result: GPR7 antagonist, DAGLB inhibitor)
COc1ccc(-n2c(=O)cc(N3CCN(Cc4ccccc4)CC3)[nH]c2=O)cc1	GPR7 antagonist 17.9
O=C(NCc1ccccc1)[C@@H]1CCCN1C(=O)[C@H]1CCCN1C(=O)c1ccccc1C(F)(F)F	none (no result: GPR7 antagonist, MPTP inh, DAGLB inhibitor)
O=[N+]([O-])c1cccc(CNC2CCCCCC2)c1	none
CCCNC(=O)C1(C)CCCN(CCOc2ccccc2)C1 (centres undefined)	none (no result: GPR7 antagonist, DAGLB inhibitor)
CCOC(=O)C1CCCN(Cc2nc3ccc([N+](=O)[O-])cc3c(=O)n2-c2ccc(OC)cc2OC)C1 (centres undefined)	TAAR1 agonist 46.3, TAAR1 antag 69.2
COc1ccc(C(=O)Nc2ccc(S(=O)(=O)N3CCOCC3)cc2)cc1	none (no result: GPR7 antagonist, DAGLB inhibitor)
O=C(CSc1n[nH]c(-c2ccc(Br)cc2)n1)NC1CCCC1	TAAR1 agonist 43.2, TAAR1 antag 66.7 (no result: GPR7 antagonist)
COc1ccc(C(=O)Nc2ccc(Cl)c(S(=O)(=O)N3CCOCC3)c2)cc1	TAAR1 antag 61.0 (no result: GPR7 antagonist)
COc1cc(/C=C(\C#N)C(=O)c2c[nH]c3ccccc23)cc(OC)c1O	TAAR1 agonist 40.6
COc1cc2cc(C(=O)NCCc3c[nH]c4ccccc34)c(N)nc2cc1OC	TAAR1 agonist 52, TAAR1 antag 70 (no result: GPR7 antagonist, DAGLB inhibitor)
CCc1ccc(OCC2c3cc(OC)c(OC)cc3CCN2C(=S)NCCOC)cc1 (centres undefined)	none
COc1cc(/C=C2\COC/C(=C\c3cc(OC)c(OC)c(OC)c3)C2=O)cc(OC)c1OC	TAAR1 antag 53.4
Cc1cccc(OCc2nc(C#N)c(N3CC(C)CC(C)C3)o2)c1 (centres undefined)	GPR7 antagonist 20.9
CC(C)(C)n1nnnc1C(c1cc2ccccc2o1)N1CCN(C(=O)OCc2ccccc2)CC1 (centres undefined)	none (no result: GPR7 antagonist, DAGLB inhibitor)
COc1cccc(NC(=O)Nc2nnc(COCCO)s2)c1	none (no result: GPR7 antagonist, DAGLB inhibitor)
CCc1nc2ccc(C(=O)Nc3ccc(NC(C)=O)cc3)cn2c1N(C)CCC(C)C	none (no result: GPR7 antagonist, DAGLB inhibitor)
Cc1cccc(-c2ccc3[nH]c4c(c3c2)CCN2C[C@@H]([C@H](C)OC(=O)Nc3ccccc3C)[C@@H](N(C)C(=O)Nc3ccccc3C)C[C@@H]42)c1	none (no result: GPR7 antagonist)
COc1ccc(NC(=O)c2ccc(CN3CCN(c4ccccc4)CC3)cc2)cc1	TAAR1 agonist 39.9
CC(C)(C)NC(=O)CN(c1cccc([N+](=O)[O-])c1)S(=O)(=O)c1ccccc1	none (no result: DAGLB inhibitor)
Cc1cc(C)c(OCC(=O)Nc2nc3ccccc3[nH]2)c(C)c1	TAAR1 agonist 42, TAAR1 antag 49
CCCCNC(=O)C1(C)CCCCN1C(=O)c1cc(-c2ccccc2)cs1 (centres undefined)	none (no result: GPR7 antagonist, DAGLB inhibitor)
CCN(CC)S(=O)(=O)c1ccc(/C=C/C(=O)Nc2ccc(Br)cc2F)cc1	TAAR1 antag 53.1
CCCCC[C@@H](/C=C/C1C(=O)C=C[C@H]1C/C=C\CCCC(=O)OC)OC(C)=O (some centres undefined)	TAAR1 antag 50.3 (no result: GPR7 antagonist)
CCOC(=O)C1=C(C)Nc2ccccc2N=C1NC(=O)C1CCN(C(=O)c2ccccc2C)CC1	TAAR1 antag 49.1 (no result: GPR7 antagonist)
CC(=O)n1c(-c2ccccc2)c(CO)c2ccccc21	none
CC1(C(=O)NCc2cccc3ccccc23)CCN1C(=O)Cc1ccc(-c2ccccc2)cc1 (centres undefined)	TAAR1 antag 48.6 (no result: GPR7 antagonist, DAGLB inhibitor)
CCCCN(Cc1ccccc1)S(=O)(=O)c1ccc2[nH]c(=O)oc2c1	TAAR1 antag 48.6
O=C(COc1ccc(Cl)cc1)NCCc1ccccn1	none
N#Cc1ccc(-c2ccc(OCC(O)Cn3nnc4ccccc43)cc2)cc1 (centres undefined)	TAAR1 antag 56
O=C(NCc1ccncc1)C(=O)Nc1nc(C23CC4CC(CC(C4)C2)C3)cs1	TAAR1 antag 50.1
CCc1c(-c2cccc(OC)c2)ncn1CCc1ccccc1OC	none (no result: GPR7 antagonist, MPTP inh, DAGLB inhibitor)
O=C(NCc1ccccc1)[C@H]1CCCN1C(=O)[C@H]1CCCN1C(=O)c1cccc(F)c1	none (no result: GPR7 antagonist, MPTP inh, DAGLB inhibitor)
O=C(Nc1ccccc1)c1cc(C2CCCN(C(=O)CCc3ccccc3)C2)on1 (centres undefined)	none (no result: GPR7 antagonist, DAGLB inhibitor)
CCCC(=O)Nc1cccc(-c2nc3ccccc3o2)c1	none
Cc1c(C(=O)NC(=S)Nc2ccc(NC(=O)c3cccs3)cc2)cccc1[N+](=O)[O-]	TAAR1 antag 67.7
Cc1ccccc1CN(C)CC(=O)Nc1cccc(S(=O)(=O)N(C)c2ccccc2)c1	none
CCCCNc1ncnc2c1cnn2Cc1ccc(Cl)cc1	none
CC1=C(C(=O)N(C(C)C)C(C)C)CC(CC(=O)NC2CC2)C(=O)N1CCCN1CCCC1=O (centres undefined)	none (no result: GPR7 antagonist, DAGLB inhibitor)
CCC(CC)c1nnc(NC(=O)Cc2ccccc2[N+](=O)[O-])s1	TAAR1 agonist 49.5
Cc1[nH]c2ccccc2c1C(=O)C(=O)NCCc1c[nH]c2ccccc12	TAAR1 agonist 45, TAAR1 antag 75
CC(=O)Nc1cccc(OCc2cnc(Cl)s2)c1	GPR7 antagonist 20
CC(=O)c1ccc2c(c1)N(Cc1ccc3ccccc3c1)C(=O)C(C)S2 (centres undefined)	none (no result: GPR7 antagonist, DAGLB inhibitor)

Screening results: PubChem BioAssay, several laboratories
